Columns and labels:
[1] = target: T1, Adenosine receptor A1 (Homo sapiens, UniProt P30542); assay: Displacement of [3H]DPCPX from recombinant human adenosine A1 receptor expressed in CHO cell membranes after 1 hr by beta scintillation counting method
T1 sequence (P30542 whole entry): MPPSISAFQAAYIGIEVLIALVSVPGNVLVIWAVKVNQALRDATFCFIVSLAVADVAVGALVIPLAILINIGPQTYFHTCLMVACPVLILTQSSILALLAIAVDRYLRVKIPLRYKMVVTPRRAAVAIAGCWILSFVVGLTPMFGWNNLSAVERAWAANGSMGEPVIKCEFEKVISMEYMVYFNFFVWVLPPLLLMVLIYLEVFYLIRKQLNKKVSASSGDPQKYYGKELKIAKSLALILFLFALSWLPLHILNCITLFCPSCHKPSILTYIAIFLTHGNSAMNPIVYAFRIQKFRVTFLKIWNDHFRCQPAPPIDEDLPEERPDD

[2] = target: T2, Adenosine receptor A2a (Homo sapiens, UniProt P29274); assay: Displacement of [3H]ZM241385 from recombinant human adenosine A2A receptor expressed in HEK293 cell membranes at 1 uM after 2 hrs by beta scintillation counting method relative to control
Summary of the method: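 Single-concentration screen on membranes from HEK293 cells stably expressing human A2A receptor. Test ligand at 1 µM, measured against specific [3H]ZM241385 binding and given as % displacement. Two independent experiments (n = 2), each value reported.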

[3] = target: T2, Adenosine receptor A2a; assay: Displacement of [3H]ZM241385 from recombinant human adenosine A2A receptor expressed in HEK293 cell membranes after 2 hrs by beta scintillation counting method
Summary of the method: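 Membranes from HEK293 cells stably expressing human A2A receptor were used in radioligand competition with [3H]ZM241385. Ki was reported as mean ± SEM, n = 3.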

[4] = target: T1, Adenosine receptor A1; assay: Inverse agonist activity at recombinant human adenosine A1 receptor expressed in CHO cell membranes assessed as […] of [35S]GTPgammaS binding preincubated for 30 mins followed by [35S]GTPgammaS addition measured after 90 mins by beta scintillation counting method; format: functional
[5] = target: T3, Adenosine receptor A2b (Homo sapiens, UniProt P29275); assay: Displacement of [3H]PSB603 from recombinant human adenosine A2B receptor expressed in CHO cell membranes after 1 hr by beta scintillation counting method
T3 sequence (P29275 whole entry): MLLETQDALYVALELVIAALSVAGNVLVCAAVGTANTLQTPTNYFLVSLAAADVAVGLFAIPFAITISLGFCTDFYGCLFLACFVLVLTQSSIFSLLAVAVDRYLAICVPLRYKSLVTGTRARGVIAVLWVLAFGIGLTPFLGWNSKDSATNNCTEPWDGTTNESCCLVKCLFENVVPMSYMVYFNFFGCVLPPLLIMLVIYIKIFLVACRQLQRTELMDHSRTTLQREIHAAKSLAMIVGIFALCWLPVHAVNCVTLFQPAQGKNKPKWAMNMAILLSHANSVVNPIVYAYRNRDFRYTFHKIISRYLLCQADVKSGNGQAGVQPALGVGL

[6] = target: T4, Adenosine receptor A3 (Homo sapiens) (UniProt P0DMS8); assay: Displacement of [3H]PSB11 from recombinant human adenosine A3 receptor expressed in CHO cell membranes at 1 uM after 1 hr by […] method relative to control
T4 sequence (whole entry): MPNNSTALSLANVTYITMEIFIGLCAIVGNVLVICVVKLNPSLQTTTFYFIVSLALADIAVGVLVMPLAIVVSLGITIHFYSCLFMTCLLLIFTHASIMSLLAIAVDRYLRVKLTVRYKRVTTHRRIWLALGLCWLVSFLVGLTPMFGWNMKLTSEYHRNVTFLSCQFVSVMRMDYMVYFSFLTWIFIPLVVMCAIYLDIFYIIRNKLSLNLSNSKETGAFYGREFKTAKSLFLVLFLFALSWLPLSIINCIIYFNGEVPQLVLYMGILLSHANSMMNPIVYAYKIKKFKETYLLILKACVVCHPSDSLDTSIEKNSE

[7] = target: T5, Adenosine receptor A2b (Homo sapiens) (UniProt P29275); assay: Displacement of [3H]PSB603 from recombinant human adenosine A2B receptor expressed in CHO cell membranes at 1 uM after 1 hr by beta scintillation counting method relative to control
T5 sequence (whole entry): T3 sequence (P29275 whole entry)

T2 sequence (P29274 whole entry): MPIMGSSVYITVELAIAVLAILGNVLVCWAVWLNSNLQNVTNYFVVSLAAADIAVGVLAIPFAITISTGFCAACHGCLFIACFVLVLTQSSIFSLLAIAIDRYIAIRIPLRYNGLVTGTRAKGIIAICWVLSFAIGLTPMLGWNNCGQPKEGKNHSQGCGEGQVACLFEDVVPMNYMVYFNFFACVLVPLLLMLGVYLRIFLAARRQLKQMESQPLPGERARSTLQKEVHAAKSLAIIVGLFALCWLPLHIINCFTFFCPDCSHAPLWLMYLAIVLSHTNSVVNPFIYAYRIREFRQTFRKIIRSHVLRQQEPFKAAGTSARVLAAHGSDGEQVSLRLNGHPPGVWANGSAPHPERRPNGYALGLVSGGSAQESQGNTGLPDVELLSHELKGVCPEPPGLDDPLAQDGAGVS

Ki [1] | Ki [3] | Compound | further results
94 nM |  | Clc1cccc(-c2cnc(NC3CCCC3)nc2-c2ccccc2)c1 | inhibition [2]: 23%
1.06 nM | 65 nM | O[C@H]1CC[C@H](Nc2ncc(-c3ccnc(C4CC4)c3)c(-c3ccccc3)n2)CC1 | 
 | 7.2 nM | Oc1ccc(-c2cnc(N[C@H]3CC[C@H](O)CC3)nc2-c2ccccc2)cc1Cl | 
180 nM |  | OCCNc1ncc(-c2cccc(Cl)c2)c(-c2ccccc2)n1 | 
1.76 nM | 36 nM | Nc1ncc(-c2ccnc(C3CC3)c2)c(-c2ccccc2)n1 | 
59 nM |  | OCCCNc1ncc(-c2cccc(Cl)c2)c(-c2ccccc2)n1 | inhibition [2]: 9.5%
30 nM |  | O[C@H]1CC[C@H](Nc2ncc(-c3cccc(Cl)c3)c(-c3ccccc3)n2)CC1 | inhibition [2]: 1.4%; EC50 [4]: 278 nM; inhibition [6]: 3%; inhibition [7]: 27%

Second part, the molecule before the results:

Compound | Ki [1] | Ki [3] | further results
Nc1ncc(-c2ccncc2)c(-c2ccccc2)n1 | 17 nM | 108 nM | 
Nc1ncc(-c2ccc(O)c(O)c2)c(-c2ccccc2)n1 | 12 nM | 4.7 nM | 
Nc1ncc(-c2cccc(C(F)(F)F)c2)c(-c2ccccc2)n1 | 14 nM | 98 nM | 
O[C@H]1CC[C@H](Nc2ncc(-c3ccc4ccccc4c3)c(-c3ccccc3)n2)CC1 |  |  | EC50 [4]: 166 nM; IC50 [5]: 1000 nM; inhibition [6]: 9%; inhibition [7]: 48%
COc1ccc(-c2cnc(N)nc2-c2ccccc2)cc1Cl | 30 to 95 nM | 251 nM | 
Nc1ncc(-c2ccc3ccccc3c2)c(-c2ccccc2)n1 | 18 nM | 129 nM | 
Nc1ncc(-c2ccc(F)cc2)c(-c2ccccc2)n1 | 160 nM |  | 
OCCCCNc1ncc(-c2cccc(Cl)c2)c(-c2ccccc2)n1 | 130 nM |  | inhibition [2]: 13%
Nc1ncc(-c2cccc(Cl)c2)c(-c2ccccc2)n1 | 55 nM | 120 nM | 
Nc1ncc(-c2ccc(O)cc2)c(-c2ccccc2)n1 | 1.4 nM | 1.3 nM | 
COc1cccc(-c2cnc(N)nc2-c2ccccc2)c1 | 54 nM | 154 nM | 
COc1ccc(-c2cnc(N)nc2-c2ccccc2)cc1OC | 104 nM |  | 
Nc1ncc(-c2ccc(Cl)c(Cl)c2)c(-c2ccccc2)n1 | 38 nM |  | inhibition [2]: 41%
Nc1ncc(-c2cccc(O)c2)c(-c2ccccc2)n1 | 144 nM |  | 
Cc1cccc(-c2cnc(N)nc2-c2ccccc2)c1 | 205 nM |  | 
CCCC(=O)Nc1ncc(-c2cccc(Cl)c2)c(-c2ccccc2)n1 | 106 nM |  | 
Nc1ncc(-c2ccc(O)c(Cl)c2)c(-c2ccccc2)n1 | 0.46 nM | 1.3 nM | 

— ChEMBL document CHEMBL3877273, “Synthesis and evaluation of N-substituted 2-amino-4,5-diarylpyrimidines as selective adenosine A1 receptor antagonists” (Eur J Med Chem, 2017)
